{
  "source": "ChEMBL document CHEMBL3352730",
  "about": "“Synthesis and effects on cell viability of flavonols and 3-methyl ether derivatives on human leukemia cells” (Eur J Med Chem, 2014)",
  "key": {"[1]": {"tested_on": "MOLT-3", "assay": "Effect on Bcl-2 expression in human MOLT3 cells by Western blotting method", "type": "functional, cell-based", "summary_of_the_method": "(§1)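 Cells were exposed to a range of compound concentrations and harvested at 24 h. Lysates were immunoblotted for caspase proforms and cleaved forms, and for Bcl-2 family proteins.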"}, "[2]": {"assay": "Cytotoxicity against human HL60 cells after 72 hrs by MTT assay", "type": "functional, cell-based", "settings": "HL-60, 72 h", "summary_of_the_method": "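MTT colorimetric assay with 72 h continuous exposure. IC50 was fitted per experiment by non-linear regression. Values are means with SE from at least three independent experiments, each run in triplicate.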"}, "[3]": {"tested_on": "U-937", "assay": "Induction of cell cycle arrest in human U937 cells assessed as accumulation at subG1 phase at 1 uM after 48 hrs by propidium iodide staining based flow cytometry (reference value: 6.7 +/- 0.3%)", "type": "functional"}, "[4]": {"tested_on": "HL-60", "assay": "Induction of cell cycle arrest in human HL60 cells assessed as accumulation at G1 phase at 1 uM after 24 hrs by propidium iodide staining based flow cytometry (reference value: 53 +/- 1.1%)", "type": "functional"}, "[5]": {"tested_on": "HL-60", "assay": "Induction of cell cycle arrest in human HL60 cells assessed as accumulation at G2/M phase at 1 uM after 24 hrs by propidium iodide staining based flow cytometry (reference value: 22.5 +/- 0.9%)", "type": "functional"}, "[6]": {"tested_on": "HL-60", "assay": "Induction of apoptosis in human HL60 cells assessed as pro-caspase-8 processing at 3 and 10 uM after 6 to 24 hrs by immunoblotting method", "type": "functional, cell-based", "summary_of_the_method": "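Kinetic and dose-response immunoblots. Cells were treated, harvested at the indicated times, and probed with antibodies that detect both procaspase-8/-9 and their cleaved fragments.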"}, "[7]": {"tested_on": "HL-60", "assay": "Induction of cell cycle arrest in human HL60 cells assessed as accumulation at S phase at 10 uM after 12 hrs by propidium iodide staining based flow cytometry (reference value: 14.7 +/- 0.3%)", "type": "functional"}, "[8]": {"tested_on": "MOLT-3", "assay": "Induction of apoptosis in human MOLT3 cells assessed as pro-caspase-8 cleavage by Western blotting method", "type": "functional, cell-based", "summary_of_the_method": "as §1"}, "[9]": {"tested_on": "HL-60", "assay": "Induction of cell cycle arrest in human HL60 cells assessed as accumulation at subG1 phase at 1 uM after 12 hrs by propidium iodide staining based flow cytometry (reference value: 6.1 +/- 0.5%)", "type": "functional"}, "[10]": {"tested_on": "U-937", "assay": "Cytotoxicity against human U937 cells at 30 uM in presence of 0.5 ug/mL TRAIL incubated simultaneously with drug for 48 hrs by MTT assay", "type": "functional, cell-based", "summary_of_the_method": "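U937 cells, MTT viability read-out. One arm received TRAIL at 0.5 µg/mL together with compound at 30 µM for 48 h. The other arm had compound for 24 h, then TRAIL for 24 h. Three independent experiments, each in triplicate.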"}, "[11]": {"tested_on": "HL-60", "assay": "Induction of cell cycle arrest in human HL60 cells assessed as accumulation at S phase at 3 uM after 12 hrs by propidium iodide staining based flow cytometry (reference value: 14.7 +/- 0.3%)", "type": "functional"}, "[12]": {"tested_on": "HL-60", "assay": "Induction of cell cycle arrest in human HL60 cells assessed as accumulation at G1 phase at 1 uM after 12 hrs by propidium iodide staining based flow cytometry (reference value: 57.2 +/- 0.9%)", "type": "functional"}, "[13]": {"tested_on": "U-937", "assay": "Induction of Bid processing in human U937 cells by Western blotting method"}, "[14]": {"tested_on": "HL-60", "assay": "Increase in TRAIL expression in human HL60 cells at 10 30 uM after 24 hrs by immunoblotting method", "type": "functional, cell-based", "summary_of_the_method": "(§2)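 HL-60 and U937 cells were treated with increasing concentrations for 24 h. Lysates were immunoblotted for TRAIL, DR4 and DR5.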"}, "[15]": {"tested_on": "HL-60", "assay": "Induction of cell cycle arrest in human HL60 cells assessed as accumulation at S phase at 1 uM after 24 hrs by propidium iodide staining based flow cytometry (reference value: 17.9 +/- 0.6%)", "type": "functional"}, "[16]": {"tested_on": "U-937", "assay": "Induction of cell cycle arrest in human U937 cells assessed as accumulation at G1 phase at 3 uM after 48 hrs by propidium iodide staining based flow cytometry (reference value: 51.9 +/- 0.9%)", "type": "functional"}, "[17]": {"tested_on": "HL-60", "assay": "Induction of cell cycle arrest in human HL60 cells assessed as accumulation at G1 phase at 10 uM after 12 hrs by propidium iodide staining based flow cytometry (reference value: 57.2 +/- 0.9%)", "type": "functional"}, "[18]": {"tested_on": "U-937", "assay": "Induction of cell cycle arrest in human U937 cells assessed as accumulation at G1 phase at 3 uM after 12 hrs by propidium iodide staining based flow cytometry (reference value: 45.8 +/- 0.8%)", "type": "functional"}, "[19]": {"tested_on": "MOLT-3", "assay": "Induction Bax cleavage in human MOLT3 cells at 3 uM by Western blotting method", "type": "functional, cell-based", "summary_of_the_method": "as §1"}, "[20]": {"tested_on": "HL-60", "assay": "Induction of apoptosis in human HL60 cells in presence of 10 uM MEK1/2 inhibitor PD98059 after 24 hrs by propidium iodide staining based flow cytometry", "type": "functional"}, "[21]": {"tested_on": "HL-60", "assay": "Increase in DR5 expression in human HL60 cells at 10 30 uM after 24 hrs by immunoblotting method", "type": "functional, cell-based", "summary_of_the_method": "as §2"}, "[22]": {"tested_on": "U-937", "assay": "Induction of cell cycle arrest in human U937 cells assessed as accumulation at G1 phase at 3 uM after 24 hrs by propidium iodide staining based flow cytometry (reference value: 49.8 +/- 1.5%)", "type": "functional"}, "[23]": {"tested_on": "U-937", "assay": "Induction of cell cycle arrest in human U937 cells assessed as accumulation at G1 phase at 10 uM after 24 hrs by propidium iodide staining based flow cytometry (reference value: 49.8 +/- 1.5%)", "type": "functional"}, "[24]": {"tested_on": "HL-60", "assay": "Induction of apoptosis in human HL60 cells assessed as pro-caspase-6 cleavage by Western blotting method", "type": "functional, cell-based", "summary_of_the_method": "as §1"}, "[25]": {"tested_on": "HL-60", "assay": "Induction of apoptosis in human HL60 cells at 30 uM after 24 hrs by propidium iodide staining based flow cytometry (reference value: 3.8 +/- 0.6%)", "type": "functional"}, "[26]": {"tested_on": "U-937", "assay": "Induction of cell cycle arrest in human U937 cells assessed as accumulation at G2/M phase at 1 uM after 12 hrs by propidium iodide staining based flow cytometry (reference value: 24.2 +/- 1.2%)", "type": "functional"}, "[27]": {"tested_on": "U-937", "assay": "Induction of cell cycle arrest in human U937 cells assessed as accumulation at G1 phase at 10 uM after 48 hrs by propidium iodide staining based flow cytometry (reference value: 51.9 +/- 0.9%)", "type": "functional"}, "[28]": {"tested_on": "HL-60", "assay": "Induction of cell cycle arrest in human HL60 cells assessed as accumulation at G2/M phase at 10 uM after 24 hrs by propidium iodide staining based flow cytometry (reference value: 22.5 +/- 0.9%)", "type": "functional"}, "[29]": {"tested_on": "HL-60", "assay": "Induction of cell cycle arrest in human HL60 cells assessed as accumulation at G1 phase at 10 uM after 48 hrs by propidium iodide staining based flow cytometry (reference value: 60.4 +/- 0.4%)", "type": "functional"}, "[30]": {"target": "c-Jun N-terminal kinase, JNK (Homo sapiens) (UniProt P45983+P53779+P45984)", "assay": "Increase in JNK/SAPK phosphorylation in human HL60 cells at 10 to 30 uM after 2 to 6 hrs by Western blotting method", "type": "cell-based", "settings": "HL-60", "summary_of_the_method": "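HL-60 cells were incubated for a time course. Extracts were immunoblotted with phospho-specific antibodies for ERK 1/2, JNK/SAPK and p38MAPK. Membranes were then stripped and reprobed for the total kinases as loading controls.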"}, "[31]": {"tested_on": "U-937", "assay": "Increase in TRAIL expression in human U937 cells at 10 30 uM after 24 hrs by immunoblotting method", "type": "functional, cell-based", "summary_of_the_method": "as §2"}, "[32]": {"tested_on": "U-937", "assay": "Induction of cell cycle arrest in human U937 cells assessed as accumulation at G1 phase at 1 uM after 48 hrs by propidium iodide staining based flow cytometry (reference value: 51.9 +/- 0.9%)", "type": "functional"}},
  "note": "pIC50: −log10 of the molar value. Calls of active or inactive are those of the source. No cut-off for these calls is given here.",
  "data": [
    {"smiles": "O=c1c(O)c(-c2ccc(Br)cc2)oc2ccccc12", "values": [
      {"measurement": "Activity", "setting": "[1]", "result": "inactive"},
      {"measurement": "pIC50", "setting": "[2]", "result": 5.48},
      {"measurement": "Activity", "setting": "[3]", "result": 7, "unit": "%"},
      {"measurement": "Activity", "setting": "[4]", "result": 49.5, "unit": "%"},
      {"measurement": "Activity", "setting": "[5]", "result": 22.5, "unit": "%"},
      {"measurement": "Activity", "setting": "[6]", "result": "Active"},
      {"measurement": "Activity", "setting": "[7]", "result": 15.9, "unit": "%"},
      {"measurement": "Activity", "setting": "[8]", "result": "Active"},
      {"measurement": "Activity", "setting": "[9]", "result": 5.6, "unit": "%"},
      {"measurement": "Activity", "setting": "[10]", "result": "Active"},
      {"measurement": "Activity", "setting": "[11]", "result": 14.8, "unit": "%"},
      {"measurement": "Activity", "setting": "[12]", "result": 56.2, "unit": "%"},
      {"measurement": "Activity", "setting": "[13]", "result": "Active"},
      {"measurement": "Activity", "setting": "[14]", "result": "Active"},
      {"measurement": "Activity", "setting": "[15]", "result": 20.7, "unit": "%"},
      {"measurement": "Activity", "setting": "[16]", "result": 38.5, "unit": "%"},
      {"measurement": "Activity", "setting": "[17]", "result": 58.2, "unit": "%"},
      {"measurement": "Activity", "setting": "[18]", "result": 46.6, "unit": "%"},
      {"measurement": "Activity", "setting": "[19]", "result": "Active"},
      {"measurement": "fold change (FC)", "setting": "[20]", "result": 2},
      {"measurement": "Activity", "setting": "[21]", "result": "Active"},
      {"measurement": "Activity", "setting": "[22]", "result": 42.3, "unit": "%"},
      {"measurement": "Activity", "setting": "[23]", "result": 40.2, "unit": "%"},
      {"measurement": "Activity", "setting": "[24]", "result": "Active"},
      {"measurement": "Activity", "setting": "[25]", "result": 51.8, "unit": "%"},
      {"measurement": "Activity", "setting": "[26]", "result": 25.1, "unit": "%"},
      {"measurement": "Activity", "setting": "[27]", "result": 41.4, "unit": "%"},
      {"measurement": "Activity", "setting": "[28]", "result": 12.6, "unit": "%"},
      {"measurement": "Activity", "setting": "[29]", "result": 18.4, "unit": "%"},
      {"measurement": "Activity", "setting": "[30]", "result": "Active"},
      {"measurement": "Activity", "setting": "[31]", "result": "Active"},
      {"measurement": "Activity", "setting": "[32]", "result": 49, "unit": "%"}
    ]}
  ]
}
